Test results from the EternaBench riboswitch data.

Test system: MS2 coat protein
Experiment: apparent Kd, MS2 coat protein; higher = weaker binding; RNA-MaP array; FMN 200 µM where present
Procedure, shortened: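 The titrant was SNAP-549-labelled MS2 coat protein, run from 0.7 or 1.5 nM in doubling steps to 3 µM. It was applied to designs transcribed by stalled E. coli RNA polymerase on Illumina sequencing-chip clusters, without ligand first and then with constant ligand, in 100 mM Tris-HCl pH 7.5, 80 mM KCl, 4 mM MgCl2, BSA, DTT, yeast tRNA and Tween-20. The apparent Kd is the median of filtered per-cluster binding-curve fits, with green signal normalised to red-channel RNA signal and control-cluster median Fmax.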

[1] = designed as: OFF switch for flavin mononucleotide, no ligand
[2] = ligand present: flavin mononucleotide, designed as: OFF switch for flavin mononucleotide
[3] = designed as: ON switch for flavin mononucleotide, no ligand
[4] = ligand present: flavin mononucleotide, designed as: ON switch for flavin mononucleotide

Sequence	apparent Kd [1]	apparent Kd [2]	apparent Kd [3]	apparent Kd [4]
AUGCGACAUGAGGAUCACCCAUGUGAGGAUAUGGCCUGUUUGGCGUGUGCUGGCUCUGUCAGAAGGCGCGUGGG	103 nM	270 nM		
GCGUGACAUGAGGAUCACCCAUGUGAGGAUAUCUGGACACUCUUUAUUUUAGAUGUCCAGAGAAGGCACAUGCU	238 nM	126 nM		
GAGUGGAAGGCCGCUACAUGAGGAUCACCCAUGUGCUAAGCACAGGAUAUCGCGCUGGCCCGGCGCGAGAAGGGUGACGGCCUU			737 nM	283 nM
AUCCUGCGAGGAUAUACAUAGUGACGUCUGUUUGGUCUUAAACAUGAGGAUCACCCAUGUAGAAGGUGCGUCAC	15.8 nM	19.5 nM		
CAGUACUGAGGAUAUACAUGAGGAUCACCCAUGUGCUCAAAGUAGGAUACUACUAUUAGUAGAAGGCAGUACUG	22.2 nM	214 nM		
AACAGGUUCACAUGAGGAUCACCCAUGUUAGCCUAAUGUAGGAGAAGGACGGUAGCUGGGCUGACGUAGGAUAUCCUACUGUGA			5.08 nM	5.11 nM
AGCUGUGGCCGAGGAUAUCUAGCUUCAAUAACCGAAAUAUAAUCGGACAUGAGGAUCACCCAUGUAGAGAAGGCGGUCUCAGCA	29.6 nM	29.6 nM		
AGCUAGUCAGGAUAUACGAACAUGUCAUUAGACGUGAAGGGACAUGAGGAUCACCCAUGUAGAAGGGACUAGCA	40 nM	134 nM		
AACGGUGGGUAGGAUAUCCGGUUCUAGUUGCCAGGAGAAGGGCCCACAUGAGGAUCACCCAUGUGGGUGGGCUC	47.7 nM	26.1 nM		
CUCGAGUUAGGAUAUCGAACGUAACAAGCGGGAACUCCCGCCGAGAAGGAACAUGAGGAUCACCCAUGUGAAAA	23.2 nM	22.2 nM		
GGAGCACACAUUAACAUGAGGAUCACCCAUGUCAAAGGACAUGAGGAUAUGGAUCCGAAAAGGAUCCAGAAGGCAUGGUGCUCC			173 nM	11.1 nM
CUCACGUUAGUAGGAUAUCCGACAUGAGGAUCACCCAUGUCACUGCGUCGCUAAGGUAGAUGCAAGGAGAAGGGCUGAUAAAUA			259 nM	124 nM
AUUAUUUACAUAGGAUAUUGUUACAUGAGGAUCACCCAUGUUUUCAUGGUAUUAAUAUAUUAUUUCAAGAAGGAUGUUGUUACA			32.2 nM	19.6 nM
GCGGAGGGUACAGGAUAUCGUCCUUAGUUGGUACGAGAAGGGUAGCGCUGCCACAUGAGGAUCACCCAUGUGCCCAAACUAAAA			159 nM	201 nM
AAAUAAAGCAGUGUAUUAAUAUAACAUGAGGAUCACCCAUGUAGAAGGCUCGAGCAAUAUGCUCGAGAGGAUAUACAACACUGC	7.3 nM	7.18 nM		
UUAAUUAUGUAAGGAUAUACAUGAGGAUUUCUCGUAGAAGGUACAUUACAUGAGGAUCACCCAUGUGGGUGUCCGUAGACGCCA			632 nM	614 nM
UGUCCUUGAGGCUCGGACGUGUCGCCAGAAGGCAAUUUCUGACAUGAGGAUCACCCAUGUCCAAUUGAGGAUAUGGCUGCGUUG			17.3 nM	5.56 nM
CAGAAGUCAGGAUAUGCAUGGCGGGACUUGCGUCGUGGCGUGCAGAAGGGACAUGAGGAUCACCCAUGUGGAGU	173 nM	251 nM		
CCACGUCACAUUUACAUGAGGAUCACCCAUGUCGAAAGACAUGAGGAUAUGCUACCUAAUUGGUAGCAGAAGGCAUGGACGUGG			203 nM	284 nM
CGUUGUAACGCAGGAUAUCCAAAGCUUUUUGCAGGAGAAGGGUGUUACAUGAGGAUCACCCAUGUGAAGGCCCGCAUUCCUCAU	5.57 nM	6.41 nM		
GAAGUUCUCCAGAAGGCACAUGAGGAUCACCCAUGUAAAAGAGCCUUAAUGUGAGGAUAUGGAAGCUGCUUCAUAGAUGACAUA	6.61 nM	26.5 nM		
AAUAACAGAGGAUAUACUGUUUUAUGUGUUUGUUAUUUUGAACAUGAGGAUCACCCAUGUAGAAGGCUGAUUAA	41.2 nM	38.2 nM		
GUGUAGUCAGGAUAUACAUAGGAAGAGAAGAGAAGAGAAGUACAUGAGGAUCACCCAUGUAGAAGGGACAGUGU	24.3 nM	25.1 nM		
